Results published in ChEMBL document CHEMBL3861962 (Eur J Med Chem, 2016).

Experiments:
Cytochrome P450 3A4 [1] = molecular target: T1, Cytochrome P450 3A4 (Homo sapiens, UniProt P08684); assay: Drug metabolism assessed as human recombinant CYP3A4-mediated metabolite formation by measuring parent compound remaining at 5 uM in presence of NADPH after 30 mins by LC-MS/MS analysis; type: ADME; settings: recombinant enzyme, 0.5 h
Outline: (§1)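 Substrate at 5 μM final in 100 mM potassium phosphate, pH 7.4, incubated with human liver microsomes or baculovirus-expressed recombinant CYP3A4, 2D6 or 2C9. Reaction started with 1 mM NADPH and run 0, 15 and 30 min at 37 °C. Stopped with ice-cold acetonitrile containing labetalol internal standard, then centrifuged. Supernatant analysed by LC-MS/MS on a C18 column at 40 °C. Blank was enzyme without substrate.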

Cytochrome P450 3A4 [2] = molecular target: T1, Cytochrome P450 3A4; assay: Drug metabolism assessed as human recombinant CYP3A4-mediated formation of 4-(1,1,1,3,3,3-hexafluoro-2-methoxypropan-2-yl)-N-(6-(2-hydroxyethoxy)-5-(2-hydroxyphenoxy)-2,2'-bipyrimidin-4-yl)benzenesulfonamide at 5 uM in presence of NADPH after 30 mins by LC-MS/MS analysis; type: ADME; settings: recombinant enzyme, 0.5 h; outline: as §1
Cytochrome P450 3A4 [3] = molecular target: T1, Cytochrome P450 3A4; assay: Drug metabolism assessed as human recombinant CYP3A4-mediated formation of 4-(1,1,1,3,3,3-hexafluoro-2-hydroxypropan-2-yl)-N-(6-(2-hydroxyethoxy)-5-(2-methoxyphenoxy)-2,2'-bipyrimidin-4-yl)benzenesulfonamide at 5 uM in presence of NADPH after 30 mins by LC-MS/MS analysis; type: ADME; settings: recombinant enzyme, 0.5 h; outline: as §1
[4] = Drug metabolism in human liver microsomes assessed as formation of 4-(1,1,1,3,3,3-hexafluoro-2-hydroxypropan-2-yl)-N-(6-(2-hydroxyethoxy)-5-(2-methoxyphenoxy)-2,2'-bipyrimidin-4-yl)benzenesulfonamide at 5 uM in presence of NADPH after 30 mins by LC-MS/MS analysis; type: ADME; settings: 0.5 h; outline: as §1
[5] = Drug metabolism in human liver microsomes assessed as formation of 4-(1,1,1,3,3,3-hexafluoro-2-methoxypropan-2-yl)-N-(6-(2-hydroxyethoxy)-5-(2-hydroxyphenoxy)-2,2'-bipyrimidin-4-yl)benzenesulfonamide at 5 uM in presence of NADPH after 30 mins by LC-MS/MS analysis; type: ADME; settings: 0.5 h; outline: as §1
[6] = molecular target: T2, Endothelin receptor type B (Homo sapiens) (UniProt P24530); assay: Agonist activity at human recombinant ETB receptor expressed in CHOK1 cells assessed as induction of Ca2+ mobilization at 100 nM by fluorimetric method relative to control; type: functional, cell-based; settings: CHO-K1
T2 sequence (whole entry): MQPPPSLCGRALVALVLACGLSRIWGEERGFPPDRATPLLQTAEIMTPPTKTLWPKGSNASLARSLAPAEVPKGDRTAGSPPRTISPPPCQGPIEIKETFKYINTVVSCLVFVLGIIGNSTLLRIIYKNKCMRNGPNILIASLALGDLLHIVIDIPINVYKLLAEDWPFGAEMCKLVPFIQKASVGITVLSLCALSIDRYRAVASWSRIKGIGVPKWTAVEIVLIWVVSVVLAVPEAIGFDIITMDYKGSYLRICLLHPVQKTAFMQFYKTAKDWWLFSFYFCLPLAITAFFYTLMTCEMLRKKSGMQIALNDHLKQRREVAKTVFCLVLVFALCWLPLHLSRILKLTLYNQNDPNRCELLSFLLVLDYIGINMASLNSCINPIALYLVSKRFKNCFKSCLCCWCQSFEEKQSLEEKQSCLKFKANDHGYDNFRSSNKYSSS
Outline: (§2)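 ETB functional assay run by Cerep in human recombinant CHO-k1 cells at 22 °C with fluorimetric read-out. Test solutions were 1, 10, 100 and 1000 nM. Agonist response is given as % of the control response to 100 nM endothelin-1. For antagonist mode, inhibition is given as % of the control endothelin-1 agonist response, with BQ-788 as reference antagonist.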

[7] = molecular target: T2, Endothelin receptor type B (Homo sapiens); assay: Agonist activity at human recombinant ETB receptor expressed in CHOK1 cells assessed as induction of Ca2+ mobilization at 10 nM by fluorimetric method relative to control; type: functional, cell-based; settings: CHO-K1; outline: as §2
[8] = Drug metabolism in human liver microsomes assessed as formation of OH-substituted O-demethyl-4-(1,1,1,2,3,3,3-Heptafluoropropan-2-yl)-N-(6-(2-hydroxyethoxy)-5-(2-methoxyphenoxy)-2,2'-bipyrimidin-4-yl)benzenesulfonamide at 5 uM in presence of NADPH after 30 mins by LC-MS/MS analysis; type: ADME; settings: 0.5 h
Outline: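 Pooled human liver microsomes in 100 mM potassium phosphate, pH 7.4, with test compound at 5 μM final. Reaction started with 1 mM NADPH (final) and run at 37 °C in a shaking water bath for 0, 15 and 30 min. Stopped with an equal volume of ice-cold acetonitrile containing 0.6 μM labetalol as internal standard. Protein was spun out and the supernatant analysed by LC-MS/MS. Blank had no compound.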

Cytochrome P450 3A4 [9] = molecular target: T1, Cytochrome P450 3A4; assay: Drug metabolism assessed as human recombinant CYP3A4-mediated formation of OH-substituted O-demethyl-4-(1,1,1,2,3,3,3-Heptafluoropropan-2-yl)-N-(6-(2-hydroxyethoxy)-5-(2-methoxyphenoxy)-2,2'-bipyrimidin-4-yl)benzenesulfonamide at 5 uM in presence of NADPH after 30 mins by LC-MS/MS analysis; type: ADME; settings: recombinant enzyme, 0.5 h; outline: as §1
Cytochrome P450 3A4 [10] = molecular target: T1, Cytochrome P450 3A4; assay: Drug metabolism assessed as human recombinant CYP3A4-mediated formation of N-(6-(2-hydroxyethoxy)-5-(2-hydroxyphenoxy)-2,2'-bipyrimidin-4-yl)-4-(perfluoropropan-2-yl)benzenesulfonamide at 5 uM in presence of NADPH after 30 mins by LC-MS/MS analysis; type: ADME; settings: recombinant enzyme, 0.5 h; outline: as §1
[11] = Drug metabolism in human liver microsomes assessed as formation of N-(6-(2-hydroxyethoxy)-5-(2-hydroxyphenoxy)-2,2'-bipyrimidin-4-yl)-4-(perfluoropropan-2-yl)benzenesulfonamide at 5 uM in presence of NADPH after 30 mins by LC-MS/MS analysis; type: ADME; settings: 0.5 h; outline: as §1

T1 sequence (P08684 whole entry): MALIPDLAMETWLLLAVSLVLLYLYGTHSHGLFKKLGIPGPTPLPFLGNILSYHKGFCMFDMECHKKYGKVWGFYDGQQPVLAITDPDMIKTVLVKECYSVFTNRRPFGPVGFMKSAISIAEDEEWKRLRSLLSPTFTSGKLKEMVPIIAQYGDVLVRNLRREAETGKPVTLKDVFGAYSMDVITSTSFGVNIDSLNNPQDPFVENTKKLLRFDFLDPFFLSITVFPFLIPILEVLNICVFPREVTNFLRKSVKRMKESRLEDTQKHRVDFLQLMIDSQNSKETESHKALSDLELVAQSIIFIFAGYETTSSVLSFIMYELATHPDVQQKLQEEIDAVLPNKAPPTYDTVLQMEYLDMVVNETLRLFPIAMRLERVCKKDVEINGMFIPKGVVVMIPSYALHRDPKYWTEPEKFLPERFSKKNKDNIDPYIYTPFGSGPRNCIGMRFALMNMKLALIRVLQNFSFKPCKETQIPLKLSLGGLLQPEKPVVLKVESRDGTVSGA

| Stability (Cytochrome P450 3A4 [1]) | Drug metabolism (Cytochrome P450 3A4 [2]) | Drug metabolism (Cytochrome P450 3A4 [3]) | Drug metabolism [4] | Drug metabolism [5] | Activity [6] | Activity [7] | Drug metabolism [8] | Drug metabolism (Cytochrome P450 3A4 [9]) | Drug metabolism (Cytochrome P450 3A4 [10]) | Drug metabolism [11] | Compound |
| --- | --- | --- | --- | --- | --- | --- | --- | --- | --- | --- | --- |
| 19.2% | Metabolite_Detected | Metabolite_Detected | Metabolite_Detected | Metabolite_Detected | 0% | 0% |  |  |  |  | COc1ccccc1Oc1c(NS(=O)(=O)c2ccc(C(OC)(C(F)(F)F)C(F)(F)F)cc2)nc(-c2ncccn2)nc1OCCO |
| 16.3% |  |  |  |  | -1% | -1% | Metabolite_Detected | Metabolite_Detected | Metabolite_Detected | Metabolite_Detected | COc1ccccc1Oc1c(NS(=O)(=O)c2ccc(C(F)(C(F)(F)F)C(F)(F)F)cc2)nc(-c2ncccn2)nc1OCCO |
